Assay results as given in ChEMBL document CHEMBL1687798, “In vitro mitochondrial toxicity of metacavir, a new nucleoside reverse transcriptase inhibitor for treatment of hepatitis B virus” (Antimicrob Agents Chemother, 2010).

What was measured:
Assay type in all cases: cell-based
HepG2 [1] = assay: Cytotoxicity against human HepG2 cells assessed as reduction in mitochondrial DNA content at 250 uM after 15 days by RT-PCR method relative to control; design: scale not given: the % may be the effect or the level left; details: hepg2, 360 h
Summary of the method: (§1)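 Total DNA extracted from HepG2 cells after 15-day exposure. Cells reseeded every 5 days; compounds added from 1,000× DMSO stocks, final DMSO 0.1%. Cytochrome b and actin copies measured by TaqMan real-time PCR against plasmid standard curves, 45 cycles. mtDNA/nDNA ratio expressed as percent of DMSO control; three independent experiments.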

HepG2 [2] = assay: Cytotoxicity against human HepG2 cells assessed as inhibition of mitochondrial respiratory chain complex II activity at 250 uM after 15 days relative to control; details: hepg2, 360 h
HepG2 [3] = assay: Cytotoxicity against human HepG2 cells assessed as reduction in viable cells upto 250 uM after 15 days by trypan blue dye exclusion assay relative to control; details: hepg2, 360 h
Summary of the method: (§2)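 HepG2 cells seeded at 5 × 10⁵/ml in MEM with 10% FBS and 1 mM pyruvate. Exposed for 6, 9 and 15 days, with medium and drug renewed every 3 days. Viable cells counted by trypan blue exclusion on a hemocytometer and expressed as percent of 0.1% DMSO control; three independent experiments.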

HepG2 [4] = assay: Cytotoxicity against human HepG2 cells assessed as inhibition of mitochondrial respiratory chain complex IV activity at 50 uM after 15 days relative to control; details: hepg2, 360 h
HepG2 [5] = assay: Cytotoxicity against human HepG2 cells assessed as inhibition of mitochondrial respiratory chain complex I activity at 10 uM after 15 days relative to control; details: hepg2, 360 h
HepG2 [6] = assay: Cytotoxicity against human HepG2 cells assessed as inhibition of mitochondrial respiratory chain complex IV activity at 250 uM after 15 days relative to control; details: hepg2, 360 h
HepG2 [7] = assay: Cytotoxicity against human HepG2 cells assessed as lipid droplet formation at 250 uM after 15 days by electron microscopy relative to control; details: hepg2, 360 h
Summary of the method: (§3)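 HepG2 cells exposed 15 days, then fixed in 2.5% glutaraldehyde 1 h, postfixed in 1% osmium tetroxide 1 h, dehydrated through graded ethanol and propylene oxide, Epon-embedded, sectioned, and stained with uranyl acetate and lead citrate. Examined by transmission EM; >10 fields per treatment at low or high magnification; three independent experiments. DMSO 0.1% vehicle control.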

HepG2 [8] = assay: Cytotoxicity against human HepG2 cells assessed as inhibition of mitochondrial respiratory chain complex II activity at 10 uM after 15 days relative to control; details: hepg2, 360 h
HepG2 [9] = assay: Cytotoxicity against human HepG2 cells assessed as inhibition of mitochondrial respiratory chain complex I activity at 250 uM after 15 days relative to control; details: hepg2, 360 h
HepG2 [10] = assay: Cytotoxicity against human HepG2 cells assessed as inhibition of mitochondrial respiratory chain complex III activity at 250 uM after 15 days relative to control; details: hepg2, 360 h
HepG2 [11] = assay: Cytotoxicity against human HepG2 cells assessed as inhibition of mitochondrial respiratory chain complex I activity after 15 days relative to control; details: hepg2, 360 h
HepG2 [12] = assay: Cytotoxicity against human HepG2 cells assessed as inhibition of mitochondrial respiratory chain complex II activity at 50 uM after 15 days relative to control; details: hepg2, 360 h
HepG2 [13] = assay: Cytotoxicity against human HepG2 cells assessed as increase in extracellular lactate secretion at 10 to 250 uM after 15 days relative to control; details: hepg2, 360 h
Summary of the method: (§4)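 Extracellular lactate in HepG2 culture medium measured with a lactic acid kit after 15 days of exposure. Medium and drug renewed every 3 days. Expressed as mg lactic acid per 10⁶ cells, then as percent of 0.1% DMSO vehicle control. n = 3.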

HepG2 [14] = assay: Cytotoxicity against human HepG2 cells assessed as inhibition of mitochondrial respiratory chain complex IV activity at 10 uM after 15 days relative to control; details: hepg2, 360 h
HepG2 [15] = assay: Cytotoxicity against human HepG2 cells assessed as reduction in mitochondrial DNA content at 50 uM after 15 days by RT-PCR method relative to control; design: scale not given: the % may be the effect or the level left; details: hepg2, 360 h; summary of the method: as §1
HepG2 [16] = assay: Cytotoxicity against human HepG2 cells assessed as inhibition of mitochondrial respiratory chain complex III activity after 15 days relative to control; details: hepg2, 360 h
HepG2 [17] = assay: Cytotoxicity against human HepG2 cells assessed as reduction in mitochondrial DNA content at 10 uM after 15 days by RT-PCR method relative to control; design: scale not given: the % may be the effect or the level left; details: hepg2, 360 h; summary of the method: as §1
HepG2 [18] = assay: Cytotoxicity against human HepG2 cells assessed as inhibition of mitochondrial respiratory chain complex I activity at 50 uM after 15 days relative to control; details: hepg2, 360 h
HepG2 [19] = assay: Cytotoxicity against human HepG2 cells assessed as mitochondrial swelling at 250 uM after 15 days by electron microscopy relative to control; details: hepg2, 360 h; summary of the method: as §3
HepG2 [20] = assay: Cytotoxicity against human HepG2 cells assessed as inhibition of mitochondrial respiratory chain complex III activity at 10 uM after 15 days relative to control; details: hepg2, 360 h
HepG2 [21] = assay: Cytotoxicity against human HepG2 cells assessed as inhibition of mitochondrial respiratory chain complex IV activity after 15 days relative to control; details: hepg2, 360 h
HepG2 [22] = assay: Cytotoxicity against human HepG2 cells assessed as inhibition of mitochondrial respiratory chain complex II activity after 15 days relative to control; details: hepg2, 360 h
HepG2 [23] = assay: Cytotoxicity against human HepG2 cells assessed as inhibition of mitochondrial respiratory chain complex III activity at 50 uM after 15 days relative to control; details: hepg2, 360 h
HepG2 [24] = assay: Cytotoxicity against human HepG2 cells assessed as disrupted mitochondrial cristae at 10 uM after 15 days by electron microscopy relative to control; details: hepg2, 360 h; summary of the method: as §3
HepG2 [25] = assay: Cytotoxicity against human HepG2 cells assessed as increase in extracellular lactate secretion at 10 uM after 15 days relative to control; details: hepg2, 360 h; summary of the method: as §4
HepG2 [26] = assay: Cytotoxicity against human HepG2 cells assessed as mitochondrial swelling at 10 uM after 15 days by electron microscopy relative to control; details: hepg2, 360 h; summary of the method: as §3
HepG2 [27] = assay: Cytotoxicity against human HepG2 cells assessed as reduction in viable cells at 10 uM after 15 days by trypan blue dye exclusion assay relative to control; details: hepg2, 360 h; summary of the method: as §2
HepG2 [28] = assay: Cytotoxicity against human HepG2 cells assessed as reduction in viable cells at 50 uM after 6 days by trypan blue dye exclusion assay relative to control; details: hepg2, 144 h; summary of the method: as §2
HepG2 [29] = assay: Cytotoxicity against human HepG2 cells assessed as increase in extracellular lactate secretion at 50 uM after 15 days relative to control; details: hepg2, 360 h; summary of the method: as §4
HepG2 [30] = assay: Cytotoxicity against human HepG2 cells assessed as reduction in viable cells at 50 uM after 15 days by trypan blue dye exclusion assay relative to control; details: hepg2, 360 h; summary of the method: as §2
HepG2 [31] = assay: Cytotoxicity against human HepG2 cells assessed as slight increase in mitochondrial size at 50 uM after 15 days by electron microscopy relative to control; details: hepg2, 360 h; summary of the method: as §3

Structure (SMILES): COc1nc(N)nc2c1ncn2[C@H]1CC[C@@H](CO)O1 [METACAVIR]
- Activity (HepG2 [1]): 60%
- Activity (HepG2 [2]): Toxic
- Activity (HepG2 [3]): Non-toxic
- Activity (HepG2 [4]): Toxic
- Activity (HepG2 [5]): Non-toxic
- Activity (HepG2 [6]): Toxic
- Activity (HepG2 [7]): Toxic
- Activity (HepG2 [8]): Non-toxic
- Activity (HepG2 [9]): Toxic
- Activity (HepG2 [10]): Toxic
- Activity (HepG2 [11]): Dose-dependent effect
- Activity (HepG2 [12]): Non-toxic
- Activity (HepG2 [13]): Non-toxic
- Activity (HepG2 [14]): Non-toxic
- Activity (HepG2 [15]): 80%
- Activity (HepG2 [16]): Dose-dependent effect
- Activity (HepG2 [17]): Non-toxic
- Activity (HepG2 [18]): Toxic
- Activity (HepG2 [19]): Toxic
- Activity (HepG2 [20]): Non-toxic
- Activity (HepG2 [21]): Dose-dependent effect
- Activity (HepG2 [22]): Dose-dependent effect
- Activity (HepG2 [23]): Toxic

Structure (SMILES): Nc1ccn([C@H]2CC[C@@H](CO)O2)c(=O)n1 [ZALCITABINE]
- Activity (HepG2 [5]): Toxic
- Activity (HepG2 [24]): Toxic
- Activity (HepG2 [8]): Toxic
- Activity (HepG2 [25]): 170%
- Activity (HepG2 [14]): Toxic
- Activity (HepG2 [17]): 3%
- Activity (HepG2 [26]): Toxic
- Activity (HepG2 [27]): < 30%
- Activity (HepG2 [20]): Toxic

Structure (SMILES): Cc1cn([C@H]2C[C@H](N=[N+]=[N-])[C@@H](CO)O2)c(=O)[nH]c1=O [ZIDOVUDINE]
- Activity (HepG2 [4]): Toxic
- Activity (HepG2 [28]): Toxic
- Activity (HepG2 [12]): Toxic
- Activity (HepG2 [29]): 300%
- Activity (HepG2 [15]): Non-toxic
- Activity (HepG2 [18]): Toxic
- Activity (HepG2 [30]): 60%
- Activity (HepG2 [23]): Toxic
- Activity (HepG2 [31]): Toxic
